These results are taken from paper PMC4636458 (Molecular cancer therapeutics, 2015).

Read-outs that look alike come from different tables or passages of the source.

The assay addresses recombinant human ezrin (Homo sapiens, UniProt P15311). Briefly: SPR. In kind it is binding. To be noted: read-out: KD (μM)^a, HBS-P pH 7.4, 2-10% DMSO, room temperature. In short, it runs like this:
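Untagged full-length recombinant human ezrin was expressed in E. coli M15 [pREP4] from a pQE16 vector. It was amine-coupled (~10,000 RU) in sodium acetate pH 4.5 to the second flow cell of a CM5 chip, with the first flow cell left empty for background subtraction. Running buffer was HBS-P (10 mM HEPES pH 7.4, 150 mM NaCl, 0.05% P20) with 2–10% DMSO. Seven concentrations (0.78–50 μM) were injected in triplicate over ezrin and control surfaces.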

recombinant human ezrin, sequence (P15311 whole entry): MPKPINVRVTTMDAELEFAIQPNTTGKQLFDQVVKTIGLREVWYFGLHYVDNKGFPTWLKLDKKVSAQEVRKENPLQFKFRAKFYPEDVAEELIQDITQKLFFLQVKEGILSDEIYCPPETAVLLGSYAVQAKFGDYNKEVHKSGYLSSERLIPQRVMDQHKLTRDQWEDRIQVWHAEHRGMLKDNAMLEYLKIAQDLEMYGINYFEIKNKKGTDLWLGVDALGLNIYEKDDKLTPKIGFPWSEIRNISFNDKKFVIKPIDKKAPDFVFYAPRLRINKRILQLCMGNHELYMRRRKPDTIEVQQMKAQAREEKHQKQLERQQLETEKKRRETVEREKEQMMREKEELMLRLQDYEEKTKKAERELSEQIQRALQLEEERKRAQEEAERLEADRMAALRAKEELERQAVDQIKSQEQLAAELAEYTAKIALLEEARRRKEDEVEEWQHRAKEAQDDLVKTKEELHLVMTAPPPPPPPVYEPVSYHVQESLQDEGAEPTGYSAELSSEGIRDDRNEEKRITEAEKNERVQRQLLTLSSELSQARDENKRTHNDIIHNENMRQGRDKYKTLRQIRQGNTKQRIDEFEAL

For the compound `CC1CCN(Cc2ccc(NC(=O)c3cc4ccc5cccnc5c4[nH]3)cc2)CC1` [MMV020549], under “n=3”, the Kd was determined as 10.7 ± 0.4 µM. For the compound `COc1ccc(CCN2CCC(CN(C)Cc3cnn(-c4ccccc4)c3)CC2)cc1` [MMV666069], where the note is “n=5”, the Kd amounted to 2.1 ± 1 µM. For `CCn1c(SCC(=O)Nc2cc(C(F)(F)F)ccc2Cl)nc2ccccc2c1=O` [MMV666103], for the setting “n=4”, the Kd came out at 2.6 ± 1 µM. `CCOC(=O)c1cn(CC)c2cc(N(C)CCc3ccc(OC)c(OC)c3)c(F)cc2c1=O` [MMV665977]: where the note is “n=5”, the Kd amounted to 3.1 ± 1.6 µM.

As to `CN(N=O)C1=C(NC2CCCCC2)C(=O)c2ccccc2C1=O` [MMV667492], the Kd (n=2) stood at 29.4 ± 4.4 µM.

Take `CN1CCN(c2ccc(Nc3c4ccccc4nc4ccccc34)cc2)CC1` [MMV006172]: the Kd (n=3) came to 6.1 ± 2.8 µM.
